Experimental data gathered from unrelated publications.
Each line is one published result; the experiments were not run side by side.
Effect on: cell growth or viability

Compound | cell line | test | conditions | IC50 [µM]
CNC(=O)c1cc(Oc2ccc(NC(=O)Nc3ccc(Cl)c(C(F)(F)F)c3)cc2)ccn1 | NCI-H460 | MTT | 72 h | 3.81
Cc1c(C(=O)O)ccc2c3n(nc12)[C@@H]1[C@H](C3)N(CC2CC2)[C@@]2(C(=O)Nc3cc(Cl)ccc32)[C@H]1c1cccc(Cl)c1F | Colon 26 | resazurin | 72 h | 0.259
CCOC(=O)c1ccc2c(c1)C(=O)CCN1C(=O)c3ccccc3C1C(=O)N2 (centres unmarked) | L6 | – | – | > 260
COc1cc2nc(N3CCN(C(=O)C4COc5ccccc5O4)CC3)nc(N)c2cc1OC (centres unmarked) | HNE1 | MTT | 48 h | 22.4
N=C(N/N=C/c1ccc(Oc2ccc(Cl)cc2)cc1)N/N=C/c1ccc(Oc2ccc(Cl)cc2)cc1 | L6 | resazurin | 70 h | 3.18
C=C(F)C(=O)N1CCN(c2nc(OC[C@@H]3CCCN3C)nc3c2CCN(c2cccc4cccc(Cl)c24)C3)C[C@@H]1CC#N | A-427 | ATP luminescence | 3D culture | > 1
N#Cc1cc(C=NNC(=N)NN=Cc2ccc(F)c(C#N)c2)ccc1F | L6 | resazurin | 70 h | 5.95
CN1C(=O)C2c3ccccc3C(=O)N2CCC(=O)c2ccccc21 (centres unmarked) | L6 | – | – | > 300
COc1cc2c3c(n(CCCNCCO)c(=O)c2cc1OC)-c1nc2c(cc1C3=O)OCO2 | RS4-11 | MTS | 72 h | 0.034
O=C1CCC(N2Cc3c(C#CC4CCN(C(=O)[C@H]5CC[C@H](NC(=O)[C@H]6NC7(CCCCC7)[C@]7(C(=O)Nc8cc(Cl)ccc87)[C@H]6c6cccc(Cl)c6F)CC5)CC4)cccc3C2=O)C(=O)N1 (some centres unmarked) | RS4-11 | – | – | 0.062
O=C1CCN2C(=O)c3ccccc3C2C(=O)Nc2ccc(F)cc21 (centres unmarked) | L6 | – | – | > 310
COc1cc2c3c(n(CCCn4ccnc4)c(=O)c2cc1OC)-c1nc2c(cc1C3=O)OCO2 | RS4-11 | MTS | 72 h | 0.12
N#Cc1cccc(CC=NNC(=N)NN=CCc2cccc(C#N)c2)c1 | L6 | resazurin | 70 h | 2.63
O=C1CCN2C(=O)c3ccccc3C2C(=O)Nc2cc(F)ccc21 (centres unmarked) | L6 | – | – | > 300
CC1(C)CCC(CN2CCN(c3ccc(C(=O)NS(=O)(=O)c4ccc(NCC5CCOCC5)c([N+](=O)[O-])c4)c(Oc4cnc5[nH]ccc5c4)c3)CC2)=C(c2ccc(Cl)cc2)C1 | RS4-11 | ATP luminescence | 48 h | 0.0045
N=C(N/N=C/c1ccc(Oc2ccccc2)cc1)N/N=C/c1ccc(Oc2ccccc2)cc1 | L6 | resazurin | 70 h | 4.44
Cc1cc(/C=C/C#N)cc(C)c1Nc1ccnc(Nc2ccc(C#N)cc2)n1 | HK-1 | MTT | 48 h | 7.59
COc1cc2c3c(n(CCCNC(C)C)c(=O)c2cc1OC)-c1nc2c(cc1C3=O)OCO2 | RS4-11 | MTS | 72 h | 0.053
CC12C(=O)Nc3ccccc3C(=O)CCN1C(=O)c1ccccc12 (centres unmarked) | L6 | – | – | > 300
COc1cc2nc(N3CCN(C(=O)c4ccco4)CC3)nc(N)c2cc1OC | HK-1 | MTT | 48 h | 30
N=C(NN=CCc1ccc(OC(F)F)cc1)NN=CCc1ccc(OC(F)F)cc1 | L6 | resazurin | 70 h | 2.03
CO[C@]12C[C@@H](COC(=O)c3cncc(Br)c3)CN(C)[C@@H]1Cc1cn(C)c3cccc2c13 | HNE1 | MTT | 48 h | 1.45
COc1cc2c(cc1OC)-c1cc3ccc(OC)c(OCCN)c3c[n+]1CC2 | NCI-H460 | MTT | 72 h | > 80
